Measurements from the M2OR odorant receptor database.

biological target: T1, Or1m1 (Mus musculus) (UniProt Q8VFM9); conditions: stereoisomer not certain
T1 sequence (whole entry): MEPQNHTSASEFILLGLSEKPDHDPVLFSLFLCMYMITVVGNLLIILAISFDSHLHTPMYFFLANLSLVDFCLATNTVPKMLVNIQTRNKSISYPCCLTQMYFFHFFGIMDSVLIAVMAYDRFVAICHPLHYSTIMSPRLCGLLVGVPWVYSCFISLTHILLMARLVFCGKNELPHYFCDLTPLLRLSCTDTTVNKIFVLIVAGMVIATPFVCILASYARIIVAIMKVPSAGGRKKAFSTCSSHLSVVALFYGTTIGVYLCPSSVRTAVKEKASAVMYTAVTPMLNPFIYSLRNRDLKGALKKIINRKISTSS
How it was run: (§1)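 Whether a receptor–molecule pair is responsive (active) rests on the original authors' judgment that its measured signal was statistically different from baseline. Pairs without that judgment are non-responsive (inactive). Sources used varied assay methods, commonly transient luciferase assays in mammalian cell lines.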
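Further: active if original authors judged signal statistically different from baseline.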

| Compound | odorant receptor agonist call |
| --- | --- |
| O=C(OCc1ccccc1)c1ccccc1O | inactive |
| CCCCCCC(=O)OCCCC | inactive |
| CSSSC | inactive |
| CCCCCCC(C=O)=Cc1ccccc1 | inactive |
| CCN(CC)CC | inactive |
| CCCCCCCCCC=CC=O | inactive |
| Cc1ccc2c(c1)OCC(=O)CO2 | inactive |
| C=CC(=O)CCCCC | inactive |
| CC(C)=CCCC(C)=CCOC(=O)C(C)C | inactive |
| CC1CCC(C(C)C)C(=O)C1 (centres undefined) | inactive |
| CC=C(C)C=O | inactive |
| CC(=O)C=CC1=C(C)CCCC1(C)C | inactive |
| CCCC=O | inactive |
| C=C(C)C1CCC(C)C(O)C1 (centres undefined) | inactive |
| Cc1occc1SSc1ccoc1C | inactive |
| CC(=O)OC1(C)CCC23CC1C(C)(C)C2CCC3C (centres undefined) | active |
| CCCCCOC(=O)CC | inactive |
| C=C1C2CCC(C2)C1(C)C (centres undefined) | inactive |
| C1CCOC1 | inactive |

| Compound | odorant receptor agonist call |
| --- | --- |
| CCCCCC(C)O (centres undefined) | inactive |
| CCCCCCCOC(=O)C(C)C | inactive |
| COC(OC)c1ccccc1 | inactive |
| OCC=Cc1ccccc1 | inactive |
| C=CC(C)=CCC=C(C)CCC=C(C)C | inactive |
| CCC=CCCCCC=O | inactive |
| c1ccc2ncccc2c1 | inactive |
| CCCC(C)C(=O)OCC (centres undefined) | inactive |
| CCC=CCCC=CC=O | inactive |
| C=C(C)C1CCC2(C)OC2C1 (centres undefined) | inactive |
| CCCCCCCCCCOC(C)=O | inactive |
| Cc1c(C)c(C)c(C=O)c(C)c1C | inactive |
| COc1ccccc1 | inactive |
| CC1(C)CC(=O)CC(=O)C1 | inactive |
| O=C(O)CCCCCBr | inactive |
| CCc1ccccc1O | inactive |
| CC(C)=C1CCC(C)CC1=O (centres undefined) | inactive |
| CSSCc1ccco1 | inactive |

biological target: T2, Or5ar1 (Mus musculus) (UniProt Q8VGS3); conditions: stereoisomer not certain
T2 sequence (whole entry): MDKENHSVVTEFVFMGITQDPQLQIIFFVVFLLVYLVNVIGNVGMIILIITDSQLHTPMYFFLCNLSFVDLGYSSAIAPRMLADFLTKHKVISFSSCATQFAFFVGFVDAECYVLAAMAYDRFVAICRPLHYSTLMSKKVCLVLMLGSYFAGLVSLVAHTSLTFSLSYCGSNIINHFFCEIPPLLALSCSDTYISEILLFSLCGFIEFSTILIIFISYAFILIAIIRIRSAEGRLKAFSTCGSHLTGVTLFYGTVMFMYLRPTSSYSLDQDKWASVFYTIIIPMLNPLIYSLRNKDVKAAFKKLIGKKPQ
How it was run: as §1

| Compound | odorant receptor agonist call |
| --- | --- |
| O=C(OCc1ccccc1)c1ccccc1O | inactive |
| CCCCCCC(=O)OCCCC | inactive |
| CSSSC | inactive |
| CCCCCCC(C=O)=Cc1ccccc1 | inactive |
| CCN(CC)CC | inactive |
| CCCCCCCCCC=CC=O | inactive |
| Cc1ccc2c(c1)OCC(=O)CO2 | inactive |
| C=CC(=O)CCCCC | inactive |
| CC(C)=CCCC(C)=CCOC(=O)C(C)C | inactive |
| CC1CCC(C(C)C)C(=O)C1 (centres undefined) | inactive |
| CC=C(C)C=O | inactive |
| CC(=O)C=CC1=C(C)CCCC1(C)C | inactive |
| CCCC=O | inactive |
| C=C(C)C1CCC(C)C(O)C1 (centres undefined) | inactive |
| Cc1occc1SSc1ccoc1C | inactive |
| CC(=O)OC1(C)CCC23CC1C(C)(C)C2CCC3C (centres undefined) | inactive |
| CCCCCOC(=O)CC | inactive |
| C=C1C2CCC(C2)C1(C)C (centres undefined) | inactive |
| C1CCOC1 | inactive |

| Compound | odorant receptor agonist call |
| --- | --- |
| CCCCCC(C)O (centres undefined) | inactive |
| CCCCCCCOC(=O)C(C)C | inactive |
| COC(OC)c1ccccc1 | inactive |
| OCC=Cc1ccccc1 | inactive |
| C=CC(C)=CCC=C(C)CCC=C(C)C | inactive |
| CCC=CCCCCC=O | inactive |
| c1ccc2ncccc2c1 | inactive |
| CCCC(C)C(=O)OCC (centres undefined) | inactive |
| CCC=CCCC=CC=O | inactive |
| C=C(C)C1CCC2(C)OC2C1 (centres undefined) | inactive |
| CCCCCCCCCCOC(C)=O | inactive |
| Cc1c(C)c(C)c(C=O)c(C)c1C | inactive |
| COc1ccccc1 | inactive |
| CC1(C)CC(=O)CC(=O)C1 | inactive |
| O=C(O)CCCCCBr | inactive |
| CCc1ccccc1O | inactive |
| CC(C)=C1CCC(C)CC1=O (centres undefined) | inactive |
| CSSCc1ccco1 | inactive |
